In ChEMBL document CHEMBL3425481, “Design, synthesis and anticancer activity of matrine-1H-1,2,3-triazole-chalcone conjugates” (Bioorg Med Chem Lett, 2015):
Activity calls are given as the source filed them. No cut-off for these calls is given here.

Key:
[1] = Antiproliferative activity against mouse NIH/3T3 cells assessed as inhibition of cell proliferation incubated for 48 hrs by CCK8 assay; assay type: cell-based; conditions: NIH3T3, 48 h
Method in brief: (§1)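 Human A549 lung, Hela cervical, Bel-7402 hepatocellular and MCF-7 breast cancer cells, plus mouse embryo fibroblast NIH3T3, tested for anti-proliferative activity by CCK-8 assay. For the matrine combination tests, the chalcone and matrine were used at a 1:1 molar ratio; values given as IC50.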

[2] = tested on: A549; assay: Antiproliferative activity against human A549 cells assessed as inhibition of cell proliferation incubated for 48 hrs by CCK8 assay; assay type: functional, cell-based; conditions: A549, 48 h; method in brief: as §1
[3] = tested on: MCF7; assay: Antiproliferative activity against human MCF7 cells assessed as inhibition of cell proliferation incubated for 48 hrs by CCK8 assay; assay type: functional, cell-based; conditions: MCF7, 48 h; method in brief: as §1
[4] = tested on: HeLa; assay: Antiproliferative activity against human HeLa cells assessed as inhibition of cell proliferation incubated for 48 hrs by CCK8 assay; assay type: functional, cell-based; method in brief: as §1
[5] = Antiproliferative activity against human Bel7402 cells assessed as inhibition of cell proliferation incubated for 48 hrs by CCK8 assay; assay type: functional, cell-based; conditions: Bel-7402, 48 h; method in brief: as §1
[6] = tested on: A549; assay: Antitumor activity against human A549 cells xenografted in Balb/ca-nu mouse assessed as tumor growth inhibition at 5 mg/kg, iv dosed every 3 days for total of 7 dosing rounds measured on day 16 after treatment; assay type: functional; conditions: read-out: TGI
Method in brief: (§2)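 A549 xenograft in mice, dosed by tail vein injection every 3 days; vehicle saline plus 0.2% Tween 80. n = 8 per treatment group, 6 in the vehicle group. Mean ± SE.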

[7] = tested on: A549; assay: Antitumor activity against human A549 cells xenografted in Balb/ca-nu mouse assessed as tumor growth inhibition at 5 mg/kg, iv dosed every 3 days for total of 7 dosing rounds measured on day 12 after treatment; assay type: functional; conditions: read-out: TGI; method in brief: as §2
[8] = tested on: A549; assay: Antitumor activity against human A549 cells xenografted in Balb/ca-nu mouse assessed as tumor growth inhibition at 5 mg/kg, iv dosed every 3 days for total of 7 dosing rounds measured on day 14 after treatment; assay type: functional; conditions: read-out: TGI; method in brief: as §2
[9] = tested on: A549; assay: Antitumor activity against human A549 cells xenografted in Balb/ca-nu mouse assessed as tumor growth inhibition at 5 mg/kg, iv dosed every 3 days for total of 7 dosing rounds measured on day 18 after treatment; assay type: functional; conditions: read-out: TGI; method in brief: as §2
[10] = tested on: A549; assay: Antitumor activity against human A549 cells xenografted in Balb/ca-nu mouse assessed as tumor growth inhibition at 10 mg/kg, iv dosed every 3 days for total of 7 dosing rounds measured on day 8 after treatment; assay type: functional, organism-based; set-up: dose 10 mg/kg; method in brief: as §2
[11] = tested on: A549; assay: Antitumor activity against human A549 cells xenografted in Balb/ca-nu mouse assessed as tumor growth inhibition at 5 mg/kg, iv dosed every 3 days for total of 7 dosing rounds measured on day 10 after treatment; assay type: functional; conditions: read-out: TGI; method in brief: as §2
[12] = tested on: A549; assay: Antitumor activity against human A549 cells xenografted in Balb/ca-nu mouse assessed as tumor growth inhibition at 5 mg/kg, iv dosed every 3 days for total of 7 dosing rounds measured on day 20 after treatment; assay type: functional; conditions: read-out: TGI; method in brief: as §2

| SMILES | IC50 [1] | IC50 [2] | IC50 [3] | IC50 [4] | IC50 [5] | inhibition in vivo at 5 mg/kg [6] | inhibition in vivo at 5 mg/kg [7] | inhibition in vivo at 5 mg/kg [8] | inhibition in vivo at 5 mg/kg [9] | TGI [10] | inhibition in vivo at 5 mg/kg [11] | inhibition in vivo at 5 mg/kg [12] |
| --- | --- | --- | --- | --- | --- | --- | --- | --- | --- | --- | --- | --- |
| COc1ccc(/C=C/C(=O)c2ccc(OCc3cn([C@H]4CC(=O)N5C[C@@H]6CCCN7CCC[C@@H]([C@H]67)[C@H]5C4)nn3)cc2O)cc1 | 29.6 µM | > 50 µM | > 50 µM | > 50 µM | > 50 µM | – | – | – | – | – | – | – |
| O=c1[nH]cc(F)c(=O)[nH]1 [FLUOROURACIL] | 22.4 µM | 40.4 µM | 9.56 µM | 8.93 µM | 19.9 µM | – | – | – | – | – | – | – |
| O=C(/C=C/c1ccc(F)cc1)c1ccc(OCc2cn([C@H]3CC(=O)N4C[C@@H]5CCCN6CCC[C@@H]([C@H]56)[C@H]4C3)nn2)cc1 | 39.8 µM | 18.7 µM | 26.9 µM | 18.7 µM | 22.2 µM | – | – | – | – | – | – | – |
| O=C(/C=C/c1ccc(OC(F)F)cc1)c1ccc(OCc2cn([C@H]3CC(=O)N4C[C@@H]5CCCN6CCC[C@@H]([C@H]56)[C@H]4C3)nn2)cc1 | 27.3 µM | > 50 µM | – | > 50 µM | – | – | – | – | – | – | – | – |
| COc1ccc(/C=C/C(=O)c2ccc(OCc3cn([C@H]4CC(=O)N5C[C@@H]6CCCN7CCC[C@@H]([C@H]67)[C@H]5C4)nn3)cc2)cc1 | 23.1 µM | > 50 µM | – | > 50 µM | – | – | – | – | – | – | – | – |
| C#CCOc1ccc(C(=O)/C=C/c2ccc(Cl)c(Cl)c2)cc1 | 61.8 µM | > 50 µM | > 50 µM | > 50 µM | – | – | – | – | – | – | – | – |
| COc1ccc(/C=C/C(=O)c2ccc(OCc3cn([C@H]4CC(=O)N5C[C@@H]6CCCN7CCC[C@@H]([C@H]67)[C@H]5C4)nn3)cc2O)cc1OC | 13.3 µM | > 50 µM | – | > 50 µM | – | – | – | – | – | – | – | – |
| O=C(/C=C/c1ccc(Cl)c(Cl)c1)c1ccc(OCc2cn([C@H]3CC(=O)N4C[C@@H]5CCCN6CCC[C@@H]([C@H]56)[C@H]4C3)nn2)cc1O | 48.3 µM | 8.08 µM | 7.03 µM | 6.63 µM | 12.4 µM | – | – | – | – | – | – | – |
| C#CCOc1ccc(C(=O)/C=C/c2ccc(Cl)c(Cl)c2)c(O)c1 | 94.7 µM | > 50 µM | > 50 µM | > 50 µM | – | – | – | – | – | – | – | – |
| Cc1ccc(/C=C/C(=O)c2ccc(OCc3cn([C@H]4CC(=O)N5C[C@@H]6CCCN7CCC[C@@H]([C@H]67)[C@H]5C4)nn3)cc2)cc1 | 14.8 µM | 32.4 µM | 26.8 µM | 19.9 µM | 35.6 µM | – | – | – | – | – | – | – |
| O=C(/C=C/c1ccccc1)c1ccc(OCc2cn([C@H]3CC(=O)N4C[C@@H]5CCCN6CCC[C@@H]([C@H]56)[C@H]4C3)nn2)cc1O | > 100 µM | 16.8 µM | 12 µM | 17.3 µM | 17.3 µM | – | – | – | – | – | – | – |
| O=C(/C=C/c1ccc(Br)cc1)c1ccc(OCc2cn([C@H]3CC(=O)N4C[C@@H]5CCCN6CCC[C@@H]([C@H]56)[C@H]4C3)nn2)cc1 | 30.9 µM | 24.5 µM | 22.7 µM | 17.1 µM | 22.7 µM | – | – | – | – | – | – | – |
| O=C(/C=C/c1ccc(Cl)cc1)c1ccc(OCc2cn([C@H]3CC(=O)N4C[C@@H]5CCCN6CCC[C@@H]([C@H]56)[C@H]4C3)nn2)cc1 | 31.3 µM | 18.9 µM | 14.3 µM | 19.3 µM | 21.2 µM | – | – | – | – | – | – | – |
| O=C(/C=C/c1ccc(Cl)c(Cl)c1)c1ccc(OCc2cn([C@H]3CC(=O)N4C[C@@H]5CCCN6CCC[C@@H]([C@H]56)[C@H]4C3)nn2)cc1 | 19.4 µM | 8.72 µM | 13.3 µM | 11.4 µM | 11.9 µM | – | – | – | – | – | – | – |
| O=C(/C=C/c1ccccc1)c1ccc(OCc2cn([C@H]3CC(=O)N4C[C@@H]5CCCN6CCC[C@@H]([C@H]56)[C@H]4C3)nn2)cc1 | 19.4 µM | 32.2 µM | 17.2 µM | 25.4 µM | 20.7 µM | – | – | – | – | – | – | – |
| CC(=O)c1ccc(OCc2cn([C@H]3CC(=O)N4C[C@@H]5CCCN6CCC[C@@H]([C@H]56)[C@H]4C3)nn2)cc1O | 61.8 µM | > 50 µM | > 50 µM | > 50 µM | > 50 µM | – | – | – | – | – | – | – |
| C#CCOc1ccc(C(=O)/C=C/c2ccccc2)cc1 | 72.9 µM | > 50 µM | > 50 µM | > 50 µM | – | – | – | – | – | – | – | – |
| CC(=O)c1ccc(OCc2cn([C@H]3CC(=O)N4C[C@@H]5CCCN6CCC[C@@H]([C@H]56)[C@H]4C3)nn2)cc1 | 42.9 µM | > 50 µM | > 50 µM | > 50 µM | > 50 µM | – | – | – | – | – | – | – |
| O=C(/C=C/c1cccc(Cl)c1)c1ccc(OCc2cn([C@H]3CC(=O)N4C[C@@H]5CCCN6CCC[C@@H]([C@H]56)[C@H]4C3)nn2)cc1 | 38.1 µM | 11.9 µM | 10.2 µM | 15.2 µM | 13.7 µM | – | – | – | – | – | – | – |
| O=C(/C=C/c1ccc(Cl)cc1)c1ccc(OCc2cn([C@H]3CC(=O)N4C[C@@H]5CCCN6CCC[C@@H]([C@H]56)[C@H]4C3)nn2)cc1O | 75.2 µM | 15.6 µM | 12.7 µM | 10.7 µM | 14.7 µM | – | – | – | – | – | – | – |
| COc1ccc(/C=C/C(=O)c2ccc(OCc3cn([C@H]4CC(=O)N5C[C@@H]6CCCN7CCC[C@@H]([C@H]67)[C@H]5C4)nn3)cc2)cc1OC | 41.1 µM | > 50 µM | – | > 50 µM | – | – | – | – | – | – | – | – |
| O=C(/C=C/c1ccccc1Cl)c1ccc(OCc2cn([C@H]3CC(=O)N4C[C@@H]5CCCN6CCC[C@@H]([C@H]56)[C@H]4C3)nn2)cc1 | 88 µM | 14.2 µM | 23.8 µM | 13.5 µM | 21.8 µM | – | – | – | – | – | – | – |
| O=C(/C=C/c1cccc(C(F)(F)F)c1)c1ccc(OCc2cn([C@H]3CC(=O)N4C[C@@H]5CCCN6CCC[C@@H]([C@H]56)[C@H]4C3)nn2)cc1O | 34.8 µM | 8.18 µM | 8.87 µM | 12.7 µM | 12.1 µM | – | – | – | – | – | – | – |
| CC(C)(C)c1ccc(/C=C/C(=O)c2ccc(OCc3cn([C@H]4CC(=O)N5C[C@@H]6CCCN7CCC[C@@H]([C@H]67)[C@H]5C4)nn3)cc2O)cc1 | 20.4 µM | 36.5 µM | – | 36.3 µM | – | – | – | – | – | – | – | – |
| O=C(/C=C/c1ccc([N+](=O)[O-])cc1)c1ccc(OCc2cn([C@H]3CC(=O)N4C[C@@H]5CCCN6CCC[C@@H]([C@H]56)[C@H]4C3)nn2)cc1 | 35.7 µM | 14.5 µM | 11.5 µM | 6.06 µM | 16.2 µM | – | – | – | – | – | – | – |
| CC(=O)O[C@H]1C(=O)[C@@]2(C)[C@H]([C@H](OC(=O)c3ccccc3)[C@]3(O)C[C@H](OC(=O)[C@H](O)[C@@H](NC(=O)c4ccccc4)c4ccccc4)C(C)=C1C3(C)C)[C@]1(OC(C)=O)CO[C@@H]1C[C@@H]2O [PACLITAXEL] | 20 µM | 2.82 µM | – | 0.38 µM | – | 85.4% | 70.4% | 79.5% | 88.9% | Active | 58.3% | 89.1% |
| Cc1ccc(/C=C/C(=O)c2ccc(OCc3cn([C@H]4CC(=O)N5C[C@@H]6CCCN7CCC[C@@H]([C@H]67)[C@H]5C4)nn3)cc2O)cc1 | 20.9 µM | > 50 µM | – | > 50 µM | – | – | – | – | – | – | – | – |
| O=C(/C=C/c1ccc(F)cc1)c1ccc(OCc2cn([C@H]3CC(=O)N4C[C@@H]5CCCN6CCC[C@@H]([C@H]56)[C@H]4C3)nn2)cc1O | 36.1 µM | 18.3 µM | 5.71 µM | 19.8 µM | 9.02 µM | – | – | – | – | – | – | – |
| COc1cc(/C=C/C(=O)c2ccc(OCc3cn([C@H]4CC(=O)N5C[C@@H]6CCCN7CCC[C@@H]([C@H]67)[C@H]5C4)nn3)cc2O)cc(OC)c1OC | 15.2 µM | > 50 µM | – | > 50 µM | – | – | – | – | – | – | – | – |
| C#CCOc1ccc(C(=O)/C=C/c2cccc(Cl)c2)c(O)c1 | 79.5 µM | > 50 µM | > 50 µM | > 50 µM | – | – | – | – | – | – | – | – |
